Laboratory results taken from ChEMBL document CHEMBL4613280, “Development of Pyrazolo[3,4-d]pyrimidine Kinase Inhibitors as Potential Clinical Candidates for Glioblastoma Multiforme” (ACS Med Chem Lett, 2020).
Calls of active or inactive are those of the source. The calls are words filed in the database; no cut-off is given here.

How the values were obtained:
Homo sapiens [1] = species on record: Homo sapiens; test: Induction of apoptosis in human GIN8 cells assessed as increase in caspase 3/7 activation at 12.5 uM measured after 48 hrs by CellEvent caspase 3/7 probe based fluorescence analysis; assay type: functional, cell-based
Procedure, shortened: (§1)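 Cells exposed 48 h to compounds diluted in 10% FBS DMEM. Activated caspase-3/7 detected with the CellEvent probe. Staurosporine 10.0 μM served as reference inducer. Mean ± SEM (n = 3). Two-way ANOVA with Dunnett's test.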

[2] = Cytotoxicity against human GIN8 cells derived from invasive region of GBM patient assessed as reduction in cell viability measured after 48 hrs by Prestoblue assay; assay type: functional, cell-based
Procedure, shortened: (§2)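 Compounds diluted in DMEM containing 10% FBS and applied for 48 h. Viability read by PrestoBlue. IC50 calculated from three independent experiments, mean ± SE. Two-way ANOVA with Dunnett's multiple comparisons test.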

[3] = Additive cytotoxicity against human GCE28 cells assessed as combination index measured after 48 hrs in presence of N-(3-bromophenyl)-1-(2-chloro-2-phenylethyl)6(2morpholinoethylsulfanyl)pyrazolo[3,4-d]pyrimidin-4-amine by Chou-Talalay assay; assay type: functional
Procedure, shortened: (§3)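 Each drug pair dosed at a 1:1 molar ratio on the GBM lines and incubated 48 h. CI computed from three independent IC50 experiments (n = 3), reported as mean ± SD.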

[4] = Additive cytotoxicity against human GIN28 cells assessed as combination index measured after 48 hrs in presence of N-(3-bromophenyl)-1-(2-chloro-2-phenylethyl)6(2morpholinoethylsulfanyl)pyrazolo[3,4-d]pyrimidin-4-amine by Chou-Talalay assay; assay type: functional; procedure, shortened: as §3
[5] = Synergistic cytotoxicity against human GCE28 cells assessed as combination index measured after 48 hrs in presence of 3-(4-chlorophenyl)-1-(2-chloro-2-phenylethyl)pyrazolo[3,4-d]pyrimidin-4-amine by Chou-Talalay assay; assay type: functional; procedure, shortened: as §3
[6] = Synergistic cytotoxicity against human GIN28 cells assessed as combination index measured after 48 hrs in presence of 3-(4-chlorophenyl)-1-(2-chloro-2-phenylethyl)pyrazolo[3,4-d]pyrimidin-4-amine by Chou-Talalay assay; assay type: functional; procedure, shortened: as §3
[7] = biological target: Serine/threonine-protein kinase Sgk1 (Homo sapiens, UniProt O00141, S422D); test: Inhibition of human N-terminal His6-tagged N-truncated human SGK1 harboring S422D mutant expressed in Sf21 cells using Sgktide-peptide as substrate in presence of [gamma-32P]ATP by scintillation counting method
[8] = Additive cytotoxicity against human GIN8 cells assessed as combination index measured after 48 hrs in presence of N-(3-bromophenyl)-1-(2-chloro-2-phenylethyl)6(2morpholinoethylsulfanyl)pyrazolo[3,4-d]pyrimidin-4-amine by Chou-Talalay assay; assay type: functional; procedure, shortened: as §3
Homo sapiens [9] = species on record: Homo sapiens; test: Induction of apoptosis in human GIN28 cells assessed as increase in caspase 3/7 activation at 12.5 uM measured after 48 hrs by CellEvent caspase 3/7 probe based fluorescence analysis; assay type: functional, cell-based; procedure, shortened: as §1
[10] = Cytotoxicity against human GCE28 cells derived from central tumor core of GBM patient assessed as reduction in cell viability measured after 48 hrs by Prestoblue assay; assay type: functional, cell-based; procedure, shortened: as §2
Homo sapiens [11] = species on record: Homo sapiens; test: Induction of apoptosis in human GCE28 cells assessed as increase in caspase 3/7 activation at 12.5 uM measured after 48 hrs by CellEvent caspase 3/7 probe based fluorescence analysis; assay type: functional, cell-based; procedure, shortened: as §1
[12] = Cytotoxicity against human GIN28 cells derived from invasive region of GBM patient assessed as reduction in cell viability measured after 48 hrs by Prestoblue assay; assay type: functional, cell-based; procedure, shortened: as §2
[13] = Antagonistic cytotoxicity against human GIN8 cells assessed as combination index measured after 48 hrs in presence of 3-(4-chlorophenyl)-1-(2-chloro-2-phenylethyl)pyrazolo[3,4-d]pyrimidin-4-amine by Chou-Talalay assay; assay type: functional; procedure, shortened: as §3
Homo sapiens [14] = species on record: Homo sapiens; test: Induction of apoptosis in human GCE28 cells assessed as increase in caspase 3/7 activation at 10 uM measured after 48 hrs by CellEvent caspase 3/7 probe based fluorecence analysis; assay type: functional, cell-based
Procedure, shortened: (§4)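 Patient-derived GBM cells were exposed to compound diluted in DMEM containing 10% FBS for 48 h. Activated effector caspases-3/7 were then detected with the CellEvent caspase-3/7 fluorescent probe. Data are mean ± SEM of n = 3. Significance was tested by two-way ANOVA with Dunnett's multiple comparisons test.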

Homo sapiens [15] = species on record: Homo sapiens; test: Induction of apoptosis in human GIN8 cells assessed as increase in caspase 3/7 activation at 10 uM measured after 48 hrs by CellEvent caspase 3/7 probe based fluorescence analysis; assay type: functional, cell-based; procedure, shortened: as §4
Homo sapiens [16] = species on record: Homo sapiens; test: Induction of apoptosis in human GIN28 cells assessed as increase in caspase 3/7 activation at 10 uM measured after 48 hrs by CellEvent caspase 3/7 probe based fluorescence analysis; assay type: functional, cell-based; procedure, shortened: as §4

Sequence of Serine/threonine-protein kinase Sgk1 (O00141 whole entry S422D, the tested form may be a part): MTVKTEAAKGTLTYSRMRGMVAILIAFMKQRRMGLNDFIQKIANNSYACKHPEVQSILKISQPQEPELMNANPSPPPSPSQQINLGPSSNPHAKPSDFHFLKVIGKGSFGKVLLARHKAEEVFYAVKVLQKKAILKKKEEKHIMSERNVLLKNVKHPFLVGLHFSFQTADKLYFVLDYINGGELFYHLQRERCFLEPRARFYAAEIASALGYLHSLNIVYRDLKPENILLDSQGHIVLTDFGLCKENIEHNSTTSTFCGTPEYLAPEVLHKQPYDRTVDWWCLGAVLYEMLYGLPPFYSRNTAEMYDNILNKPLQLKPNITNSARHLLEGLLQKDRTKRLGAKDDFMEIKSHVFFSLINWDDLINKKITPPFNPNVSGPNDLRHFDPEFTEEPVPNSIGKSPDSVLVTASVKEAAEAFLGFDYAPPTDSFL

Row | Ki [7] [µM] | SMILES | Activity (Homo sapiens [1]) | IC50 [2] [µM] | CI [3] | CI [4] | CI [5] | CI [6] | CI [8] | Activity (Homo sapiens [9]) | IC50 [10] [µM] | Activity (Homo sapiens [11]) | IC50 [12] [µM] | CI [13] | Activity (Homo sapiens [14]) | Activity (Homo sapiens [15]) | Activity (Homo sapiens [16])
1 | 0.6 | OCCNc1nc(NCCc2ccccc2)c2cnn(/C=C/c3ccccc3)c2n1 | Active | 10.5 | 0.97 | 0.9 | 0.46 | 0.57 | 0.99 | inactive | 10.7 | Active | 14.4 | 1.13 |  |  | 
2 |  | CN[C@@H]1C[C@H]2O[C@@](C)([C@@H]1OC)n1c3ccccc3c3c4c(c5c6ccccc6n2c5c31)C(=O)NC4 |  |  |  |  |  |  |  |  |  |  |  |  | Active | Active | Active
